Screening data deposited in PubChem BioAssay by Broad Institute.
CaV13 FRET inh – Disruptors of the CACNA1D IQ motif to Ca2+-dependent inactivation inhibitor domain association, primary screening, Förster resonance energy transfer in intact living … | HEK cells, CFP/YFP FRET ICDI-IQ, plate reader, 10 min; percent FRET-ratio fall versus neutral wells | inhibition, % at 12.3 µM | 340,000 compounds, 0.098% hits;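 active = mean replicate inhibition of at least 30% and at least 1% of replicates passing that level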;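 also: 0% = median of the neutral control wells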
F508del corr – F508del CFTR correction, initial screen, CFBE line, single point. 350,000 compounds, 0.36% hits. activity (quench increase), % at 7.58 µM. CFBE cells, YFP halide quenching; stimulated with forskolin plus potentiator P3; % fluorescence drop versus neutral controls;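 active = mean added fluorescence quench of at least 8% versus neutral control, with both replicates also reaching 8%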;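 also: cells transiently co-express mutant CFTR-F508del with the halide-sensitive YFP; corrector assay measuring rescue of mutant channel to the surface after 24 h compound exposure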
rRNA inh HTS – reduced GFP signal of wild-type E. coli, primary screen, bacterial rRNA inhibitor project, GFP/RFP fluorescence, OD600, single point; 350,000 compounds, 1.6% hits; GFP signal change (wild-type ribosome), % (concentration not given with the values); E. coli WT GFP vs humanized-ribosome RFP mutants, 24 h; active compounds read low; DMSO median 0, no signal -100; AID 720706, 2013;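 active = significant combined selectivity score with lowered wild-type GFP, culture density cut under 30%, mutant RFP and density less affected; inactive = any of these conditions unmet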
Cneo AK release – Cryptococcus neoformans cell lysis inducers, primary screen, AK release luminescence, single concentration | C. neoformans lysis, adenylate kinase release luminescence, 4 h; normalised: neutral wells 0, clomiphene wells 100 | lysis activity, % at 15 µM | 360,000 compounds, 0.2% hits;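 active = mean lysis activity across replicates of at least 80%, whatever share of replicates individually reach that level; inactive = mean lysis activity below 80%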
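Material: C. neoformans cells | Amount: Yeast cell density of 5 × 10^6 cells/mL | Medium: Fresh YPD growth medium | Dosing: Single dose | Times: Static 4 h at 37 °C with compound, 1 h detection | Detection: AK luminescence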
* marks the source's active call; other numbers are inactive results; / = not tested or not shown; + = active, no number; ! = a repeat was not active. Shown are actives, neighbours in structure and some others; about 1.7% of the full set was active somewhere.

SMILES | CaV13 FRET inh | F508del corr | rRNA inh HTS | Cneo AK release
Oc1[nH]c2ccc(Br)cc2c1N=NC(=S)NCC1CCCO1 (stereo not drawn) | -6.0 | 0.3 | -31.5* | -0.7
COc1ccc(N=Nc2ccc(N)nc2N)cc1 | -8.8 | 2.6 | -11.5 | -5.1
O=C(/C=C/c1ccco1)Nc1scc(-c2ccccc2)c1C(=O)O | -4.5 | -0.4 | -33.9* | -5.0
C[C@H]1CCCCO[C@@H](CN(C)C(=O)C2CCCCC2)[C@@H](C)CN([C@@H](C)CO)C(=O)c2cc(NC(=O)NC3CCCCC3)ccc2O1 | / | 1.3 | -2.3 | -0.2
O=C(Nc1cccnc1)c1ccccc1NS(=O)(=O)c1ccc(F)cc1 | / | -5.2 | -32.2* | -0.5
CCOC(=O)/C(=C/C=C1\Sc2cc(C)c(C)cc2N1CC)C(C)=O | -9.3 | 39.0* | 37.7 | /
N=c1c(C(=O)NCC2CCCO2)cc2c(=O)n3ccccc3nc2n1Cc1ccc(Cl)cc1 (stereo not drawn) | 94.3* | -1.4 | 24.3 | 0.1
CCc1ccc2c(c1)C(c1ccc(N3CCOCC3)cc1)=NNC(c1ccncc1)=N2 | -4.5 | 2.4 | -17.8* | /
CN1C(=O)c2cc(NS(C)(=O)=O)ccc2OC[C@H]2O[C@@H](CC(=O)O)CC[C@@H]21 | / | -0.1 | 0.7 | 4.8
COc1ccc(NC(=O)Cc2ccc(C)c(C)c2)cc1S(=O)(=O)N1CCCCC1 | -9.5 | -0.5 | -28.7* | /
O=C(C1CC1)N1CC2(C1)[C@H](c1ccccc1)[C@H](CO)N2Cc1nccs1 | / | 1.5 | -1.0 | /
COc1cccc(S(=O)(=O)N(C)C[C@H]2OCc3cnnn3CCCC(=O)N([C@H](C)CO)C[C@H]2C)c1 | -3.3 | 1.8 | -3.5 | 102.7*!
c1ccc2c(c1)CCCC2C1=NCCN1 (stereo not drawn) | -4.9 | 2.5 | / | -1.3
O=C1C=CCC(/C=C/c2ccccc2)O1 (stereo not drawn) | -4.3 | 14.9* | 5.2 | /
C/C(=N\O)c1cccc(Br)c1 | -4.8 | -0.1 | -25.2* | /
CC=Cc1ccc2n(c1=O)C[C@H]1[C@H](CO)[C@@H](C(=O)NC3CCCC3)N(C(=O)C3CC3)[C@@H]21 (mixture of isomers) | / | 1.6 | 3.9 | /
COc1ccc(NC(=O)COc2ccc(C(=O)OCC(=O)N(C(C)C)C(C)C)cc2OC)cc1 | -0.6 | 0.2 | -27.3* | -1.2
CN(CCOc1ccc(Cl)c(Cl)c1)Cc1ccccc1 | -4.3 | -0.5 | -29.5* | -0.3
CCC(C)NCCOCCOc1ccc(Cl)c2ccccc12 (stereo not drawn) | 5.7 | 2.4 | -53.1* | 3.6
Cc1[nH]c2ccccc2c1C(=O)CSc1nccc(=O)[nH]1 | -3.3 | -1.1 | 5.2 | /
Cc1ccc(C)c(-n2c(Cc3cc(=O)[nH]c(=O)[nH]3)nnc2SC(C)C)c1 | 38.9* | -0.8 | 2.0 | 0.6
N#Cc1cccc(-c2ccc3c(c2)[C@H]2[C@H](CCN2C(=O)c2ccccc2F)[C@H](CO)N3)c1 | / | 1.2 | -25.5* | -22.3
Cc1ccc2nc(-c3ccc4c(c3)OCCO4)cn2c1 | -4.2 | 12.1* | -13.2 | -22.1
Cc1ccc(S(=O)(=O)N(C)C[C@H]2OCCCC[C@H](C)Oc3ccc(NS(=O)(=O)c4cn(C)cn4)cc3C(=O)N([C@@H](C)CO)C[C@H]2C)cc1 | / | 2.4 | -1.0 | -1.6
Nc1cc(N2CCOCC2)c(Cl)cc1[N+](=O)[O-] | -4.6 | 1.1 | -20.6* | /
SMILES | CaV13 FRET inh | F508del corr | rRNA inh HTS | Cneo AK release
Cc1ccc(CSc2nnc([C@@H]3CCCN3C(=O)OC(C)(C)C)o2)cc1 | 1.4 | 1.2 | -15.6* | /
C[C@@H]1CN([C@H](C)CO)C(=O)c2cc(NC(=O)NC3CCCCC3)ccc2O[C@@H](C)CCCCO[C@@H]1CN(C)C(=O)Cc1ccccc1 | / | 1.4 | -2.1 | -5.6
O=C(CCc1ccc(O)c(O)c1)NNC(=S)Nc1ccc(Br)cc1Cl | 1.7 | -0.6 | -23.9* | 3.1
COCC(=O)N1C[C@H](C)[C@H](OC)CN(C)C(=O)c2ccc(NC(=O)NC(C)C)cc2OC[C@@H]1C | / | -1.2 | 2.1 | 80.2*
O=C(Nc1ccc(OCCO)cc1)c1csc([C@@H]2O[C@H](CO)[C@H](O)[C@H](O)[C@H]2O)n1 | -10.7 | 0.4 | 5.8 | -1.1
CC(C)C#Cc1ccc([C@H]2[C@H](CO)N3CCCCN(C(=O)c4ccc5c(c4)OCO5)C[C@@H]23)cc1 | / | -2.1 | -9.0 | -2.3
O=C(NC(=S)NC1CCCC1)c1ccccc1 | -2.3 | 3.0 | -26.0* | 22.7
Cc1nc(N2CCCCC2)sc1C(=O)c1ccc(SCCO)c([N+](=O)[O-])c1 | 0.7 | 3.5 | -20.2* | -0.5
C[C@@H]1CN([C@H](C)CO)C(=O)Cc2cc(NC(=O)Nc3ccccc3)ccc2O[C@@H]1CN(C)Cc1ccccc1 | / | -1.4 | 0.9 | 3.5
CCOC(=O)c1c(C)[nH]c(C(=O)N/N=C/c2ccc(OC)c(OC)c2)c1C | -15.2 | 9.8* | -6.3 | 1.4
Cc1ccc(S(=O)(=O)Nc2ccc3c(c2)C(=O)N([C@H](C)CO)C[C@H](C)[C@@H](CN(C)Cc2ccc(Cl)c(Cl)c2)OCCCC[C@H](C)O3)cc1 | / | 4.7 | -5.5 | -1.3
C[C@H](CO)N1C[C@H](C)[C@H](CN(C)S(=O)(=O)c2ccc(Cl)cc2)OCCCC[C@H](C)Oc2ccc(NS(C)(=O)=O)cc2C1=O | / | 0.1 | -4.2 | 2.8
CN(C)CCCNC(=O)/C(=C\c1ccc(-c2cccc([N+](=O)[O-])c2)o1)NC(=O)c1ccccc1 | -2.2 | -3.3 | 12.5 | /
CC(C)NC(=O)N(C)C[C@H]1OCCCC[C@H](C)Oc2ccc(N(C)C)cc2C(=O)N([C@H](C)CO)C[C@H]1C | / | 1.5 | / | -0.4
C[C@H]1CN([C@@H](C)CO)C(=O)c2cc(NC(=O)Nc3ccc4c(c3)OCO4)ccc2O[C@H]1CN(C)Cc1ccc2c(c1)OCO2 | / | 1.5 | 0.6 | -3.8
Cc1ccc(C(=O)OCC(=O)N(Cc2ccccc2)C(C)C)cc1C | -6.4 | -0.7 | -13.2 | /
CC(C)c1ccc(OCC(=O)NNC(=O)c2cnccn2)cc1 | -4.0 | -1.4 | -28.1* | /
CO[C@@H](CN(C)Cc1cc(F)ccc1F)[C@H](C)CN([C@@H](C)CO)S(=O)(=O)c1ccc(Cl)cc1 | / | -1.8 | -3.5 | 13.0
Cc1noc(C)c1NC(=O)Nc1ccc2c(c1)C(=O)N([C@@H](C)CO)C[C@@H](C)[C@@H](CN(C)Cc1ccccc1)OCCCC[C@@H](C)O2 | / | -0.8 | 1.9 | 25.7
C[C@@H]1CCCCO[C@H](CN(C)Cc2ccncc2)[C@H](C)CN([C@@H](C)CO)C(=O)c2cc(NS(=O)(=O)c3ccccc3)ccc2O1 | / | 3.4 | -3.9 | -1.5
CC(C)=NNc1nc(-c2ccc([N+](=O)[O-])cc2)cs1 | -2.9 | -1.9 | -34.5* | /
C[C@H](CO)N1C[C@H](C)[C@@H](CN(C)CC2CC2)Oc2c(NC(=O)CCCCCC(=O)Nc3ccccc3N)cccc2C1=O | / | / | -0.3 | /
C[C@@H]1CN([C@H](C)CO)C(=O)c2cc(NC(=O)C3CCCCC3)ccc2O[C@@H]1CN(C)S(=O)(=O)c1cn(C)cn1 | / | 0.5 | -1.2 | -1.3
Cc1ccc(S(=O)(=O)N(C)C[C@@H]2Oc3c(NS(=O)(=O)c4cn(C)cn4)cccc3C(=O)N([C@@H](C)CO)C[C@@H]2C)cc1 | / | 2.0 | 3.6 | /
COC(=O)C[C@@H]1CC[C@@H]2[C@H](COc3ccc(NC(=O)c4ccc(C(F)(F)F)cc4)cc3C(=O)N2C)O1 | / | 11.3* | -0.1 | -4.0
